The term IC50 denotes the concentration that inhibits the measured activity by half.

Consider eight compounds from ChEMBL document CHEMBL4665780, “Synthesis of flutamide-conjugates” (Bioorg Med Chem Lett, 2020).

Test [1] relates to HCT-15. Description: Anticancer activity against human HCT-15 cells assessed as inhibition of cell growth incubated for 48 hrs by MTT assay. The class given is functional, cell-based. The note with it: HCT-15, 48 h. The gist of the method:
(§1)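 MTT assay against a panel of human cancer lines (U-251 glioblastoma, PC-3 prostatic adenocarcinoma, K-562 chronic myelogenous leukemia, HCT-15 colorectal adenocarcinoma) and monkey kidney fibroblasts (COS-7). Cells were exposed to compounds for 48 h. IC50 (µM) came from MTT readings as the mean ± SD of two independent trials, each run in triplicate.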
Background: Formazan colour is commonly taken as a measure of viable cells.

The subject of test [2] is U-251. Description: Anticancer activity against human U-251 cells assessed as inhibition of cell growth incubated for 48 hrs by MTT assay. Format: functional, cell-based. Conditions: U-251, 48 h. The gist of the method:
as §1

The test system of test [3] is PC-3. The test can be described thus: Anticancer activity against human PC-3 cells assessed as inhibition of cell growth incubated for 48 hrs by MTT assay. Format: functional, cell-based. The note with it: PC-3, 48 h. The procedure, abridged:
as §1

Test [4] concerns COS-7. Description: Anticancer activity against African green monkey COS7 cells assessed as inhibition of cell growth incubated for 48 hrs by MTT assay. Format: cell-based. Conditions: Chlorocebus aethiops, COS-7, 48 h. The gist of the method: as §1
Test [5] deals with K562. Description: Anticancer activity against human K562 cells assessed as inhibition of cell growth incubated for 48 hrs by MTT assay. Format: functional, cell-based. The note with it: K562, 48 h. The procedure, abridged:
as §1

Some results are limits rather than exact numbers.

With `CCCCCCCCCCCCOc1cc(OCCCCCCCCCCCC)cc(C(=O)NCCN)c1`, the IC50 in test [1], in test [2], in test [3], in test [4] and in test [5] was over 1000 µM in each case.

Take `CC(C)C(=O)N(CC(=O)NCCN)c1ccc([N+](=O)[O-])c(C(F)(F)F)c1`: the IC50 in test [1] is over 100 µM; in test [2], 24.1 µM; in test [3], 20.1 µM; in test [4], 15.2 µM; in test [5], 18 µM.

Turning to `CCCCCCCCCCCCOc1cc(OCCCCCCCCCCCC)cc(C(=O)NCCNC(=O)CN(C(=O)C(C)C)c2ccc([N+](=O)[O-])c(C(F)(F)F)c2)c1`, the IC50 in test [1] was 19.2 µM; in test [2] it was 14.3 µM; in test [3], 13.3 µM; in test [4] it was over 1000 µM; in test [5], 15.4 µM.

As for `CCCCCCCCCCCCOc1cc(OCCCCCCCCCCCC)cc(C(=O)OC)c1`, the IC50 in test [1], in test [2], in test [3], in test [4] and in test [5] was over 1000 µM in each case.

For `CCCCCCCCCCCCOc1cc(OCCCCCCCCCCCC)cc(C(=O)NCCN(CCC(=O)NCCNC(=O)CN(C(=O)C(C)C)c2ccc([N+](=O)[O-])c(C(F)(F)F)c2)CCC(=O)NCCNC(=O)CN(C(=O)C(C)C)c2ccc([N+](=O)[O-])c(C(F)(F)F)c2)c1`, the IC50 in test [1] was 22.4 µM; in test [2], 8.59 µM; in test [3], 7.16 µM; in test [4] it was over 1000 µM; in test [5], 6.79 µM.

Turning to `COC(=O)CN(C(=O)C(C)C)c1ccc([N+](=O)[O-])c(C(F)(F)F)c1`, the IC50 in test [1] was over 100 µM; in test [2], 20.1 µM; in test [3], 19.1 µM; in test [4], 12.1 µM; in test [5], 14.1 µM.

As to `CCCCCCCCCCCCOc1cc(OCCCCCCCCCCCC)cc(C(=O)NCCN(CCC(=O)OC)CCC(=O)OC)c1`, the IC50 in test [1], in test [2], in test [3], in test [4] and in test [5] was over 1000 µM in each case.

With `CC(C)C(=O)Nc1ccc([N+](=O)[O-])c(C(F)(F)F)c1` [FLUTAMIDE], the half-inhibitory concentration (IC50) in test [1] is over 100 µM; in test [2], 22.1 µM; in test [3] it was 20.3 µM; in test [4], 51.5 µM; in test [5], 29.2 µM.
